Data set [1] in a line: Cytotoxicity against human SW480 cells overexpressing TMPRSS4 assessed as cell viability at 0.1 uM after 2 days by CCK-8 assay. The data set is classed as cell-based. The conditions noted are these: read-out: Activity. Put shortly: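 Seeded at 10,000 cells/well, exposed to 0.1 µM compound or none at 37 °C for 2 days; CCK-8 reagent added and absorbance read at 450 nm. Higher value taken as lower cytotoxicity.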
On the technique in general: Tetrazolium dyes change colour on reduction, which living cells bring about.

In data set [2] the target is T1, Transmembrane protease serine 4 (Homo sapiens, UniProt Q9NRS4). The data set is described as follows: Inhibition of N-terminal His6-tagged recombinant TMPRSS4 (unknown origin) fused with enterokinase cleavage sequence DYKDDDGDYKDDDDK expressed in Escherichia coli BL21 (DE3) using Z-Phe-Arg-7-amido-4-methylcoumarin hydrochloride as substrate by fluorometric analysis.
T1 sequence (Q9NRS4 whole entry, the tested form may be a part): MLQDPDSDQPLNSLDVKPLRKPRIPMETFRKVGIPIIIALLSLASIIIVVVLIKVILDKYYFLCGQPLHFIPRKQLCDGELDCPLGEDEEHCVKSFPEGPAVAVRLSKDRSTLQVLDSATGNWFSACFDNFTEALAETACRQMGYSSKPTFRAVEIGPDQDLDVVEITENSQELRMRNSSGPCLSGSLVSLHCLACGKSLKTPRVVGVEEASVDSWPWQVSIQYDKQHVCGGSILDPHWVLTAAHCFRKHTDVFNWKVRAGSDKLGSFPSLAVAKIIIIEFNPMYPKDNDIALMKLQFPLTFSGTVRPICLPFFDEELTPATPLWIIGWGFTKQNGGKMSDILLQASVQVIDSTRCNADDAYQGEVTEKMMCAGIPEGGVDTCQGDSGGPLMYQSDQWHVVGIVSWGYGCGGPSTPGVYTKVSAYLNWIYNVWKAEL

Data set [3] addresses T1, Transmembrane protease serine 4. The data set is described as follows: Inhibition of TMPRSS4 in human SW480 cells assessed as inhibition of cell invasion at 0.1 uM relative to control. The data set is classed as cell-based. The gist of the method: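 SW480 cells overexpressing TMPRSS4 (clone T19) left to invade reconstituted basement membrane (Matrigel) with 0.1 µM compound present. Invasion expressed as percent inhibition relative to DMSO negative control.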

Structures can show the parent of a compound that is named as a salt.

Consider `O=C(Nc1cc(C(F)(F)F)cc(C(F)(F)F)c1)c1cc(Cl)ccc1O` [IMD-0354], for which the viability at 48 h, 0.1 µM in data set [1] came to 90%. Moreover, in data set [2], the IC50 (as a rule, the concentration that gives 50% inhibition) is 11 µM. Also, in data set [3], the inhibition – broadly, how much of the control response was suppressed – worked out at 45%. As to `Cc1cc(C)cc(NC(=O)c2cc(Cl)ccc2O)c1`, in data set [2], the half-inhibitory concentration (IC50) is 39 µM. As to `COc1c(C(F)(F)F)cc(NC(=O)c2cc(Cl)ccc2O)cc1C(F)(F)F`, the IC50 in data set [2] turned out to be 12 µM.

As to `O=C(Nc1cc(C(F)(F)F)cc(C(F)(F)F)c1)c1cc(Cl)ccc1OCc1ccccc1`, the IC50 in data set [2] is > 100 µM. For the compound `O=C(Nc1cc(C(F)(F)F)ccc1F)c1cc(Cl)ccc1O`, in data set [2], the IC50 worked out at 28 µM. On the same count and under the same terms, the value for `NCCc1ccc(S(=O)(=O)F)cc1` [4-AMINOETHYLBENZENESULFONYL FLUORIDE HYDROCHLORIDE] was 39 µM; that for `N#Cc1ccc(NC(=O)c2cc(Cl)ccc2O)nc1` was 80 µM; that for `O=C(Nc1ccc(C(F)(F)F)cn1)c1cc(Cl)ccc1O` was > 100 µM. As to `Cc1ccc(O)c(C(=O)Nc2cc(C(F)(F)F)cc(C(F)(F)F)c2)c1`, the IC50 in data set [2] turned out to be 28 µM. As for `O=C(Nc1ncccn1)c1cc(Cl)ccc1O`, the half-maximal inhibitory concentration (IC50) in data set [2] is > 100 µM.

As to `O=C(Nc1cc(C(F)(F)F)cc(C(F)(F)F)c1)c1ccc(Cl)cc1O`, the IC50 in data set [2] was determined as 12 µM. Still for that read-out and setting: for `O=C(Nc1cc(C(F)(F)F)cc(C(F)(F)F)c1)c1cc(Br)ccc1O` the value was 13 µM. Turning to `O=C(Nc1cc(C(F)(F)F)c(Br)c(C(F)(F)F)c1)c1cc(Cl)ccc1O`, in data set [1], the viability at 48 h, 0.1 µM was 89%. The IC50 in data set [2] came out at 6 µM. Besides, the inhibition in data set [3] was 53%.

Take `O=C(Nc1cc(C(F)(F)F)cc(C(F)(F)F)c1)c1ccc2ccccc2c1O`: the IC50 in data set [2] was > 100 µM. On the same count and under the same terms, the value for `O=C(Nc1cc(Cl)c(Cl)c(Cl)c1)c1cc(Cl)ccc1O` was > 100 µM. With `O=C(NCc1cc(C(F)(F)F)cc(C(F)(F)F)c1)c1cc(Cl)ccc1O`, in data set [2], the IC50 came to 18 µM. For the compound `COc1cc(NC(=O)c2cc(Cl)ccc2O)cc(C(F)(F)F)c1`, in data set [2], the half-maximal inhibitory concentration (IC50) was 16 µM.

Turning to `N#Cc1ccc(O)c(C(=O)Nc2cc(C(F)(F)F)cc(C(F)(F)F)c2)c1`, the IC50 in data set [2] came to 19 µM. Same read-out and setting: the value for `CC(=O)Oc1ccc(Cl)cc1C(=O)Nc1cc(C(F)(F)F)cc(C(F)(F)F)c1` was > 100 µM. In the case of `O=C(Nc1cc(Br)cc(C(F)(F)F)c1)c1cc(Cl)ccc1O`, in data set [1], the viability at 48 h, 0.1 µM was 93%. The IC50 in data set [2] is 12 µM. Besides, the inhibition in data set [3] is 43%. As to `N#Cc1ccc(NC(=O)c2cc(Cl)ccc2O)cc1`, the IC50 in data set [2] came to 76 µM. Still for that read-out and setting: for `O=C(Nc1ccc(Cl)nc1)c1cc(Cl)ccc1O` the value was > 100 µM; for `O=C(Nc1cnc2ccccc2c1)c1cc(Cl)ccc1O`, 85 µM. On to `O=C(Nc1cc(C(F)(F)F)cc(C(F)(F)F)c1)c1cc([N+](=O)[O-])ccc1O`, for which the viability at 48 h, 0.1 µM in data set [1] worked out at 96%. Also, the IC50 in data set [2] was 12 µM. The inhibition in data set [3] came to 26%.

Take `O=C(Nc1ccnc(Cl)c1)c1cc(Cl)ccc1O`: the IC50 in data set [2] was > 100 µM. On the same count and under the same terms, for `O=C(Nc1ccc(Br)c(C(F)(F)F)c1)c1cc(Cl)ccc1O` the value was 30 µM. For the compound `O=C(Nc1ccc(C(F)(F)F)c(C(F)(F)F)c1)c1cc(Cl)ccc1O`, the 50% inhibitory concentration (IC50) in data set [2] was determined as 13 µM. As for `O=C(Nc1cc(C(F)(F)F)cc(C(F)(F)F)c1)c1cc(Cl)cnc1O`, in data set [2], the IC50 was > 100 µM.

Turning to `COc1ccc(O)c(C(=O)Nc2cc(C(F)(F)F)cc(C(F)(F)F)c2)c1`, the IC50 in data set [2] came out at 29 µM. Take `O=C(Nc1cc(C(F)(F)F)cc(C(F)(F)F)c1)c1cc(F)ccc1O`: the IC50 in data set [2] came out at 29 µM. As for `O=C(Nc1cc(C(F)(F)F)ccc1C(F)(F)F)c1cc(Cl)ccc1O`, the IC50 in data set [2] came to 20 µM. Take `NC(=O)c1ccc(O)c(C(=O)Nc2cc(C(F)(F)F)cc(C(F)(F)F)c2)c1`: the IC50 in data set [2] was > 100 µM. As to `Cc1c(C(F)(F)F)cc(NC(=O)c2cc(Cl)ccc2O)cc1C(F)(F)F`, the viability at 48 h, 0.1 µM in data set [1] was 90%. The IC50 in data set [2] amounted to 10 µM. For the same compound, the inhibition in data set [3] came to 43%.

As for `O=C(Nc1cccc(C(F)(F)F)c1)c1cc(Cl)ccc1O`, the IC50 in data set [2] came out at 13 µM.

In the case of `O=C(Nc1cc(C(F)(F)F)cc(C(F)(F)F)c1)c1cccc(Cl)c1O`, the IC50 in data set [2] is 12 µM.

For the compound `O=C(Nc1cc(C(F)(F)F)cc(C(F)(F)F)c1)c1ccccc1O`, the IC50 in data set [2] is > 100 µM.

As for `O=C(Nc1cc(Cl)cc(Cl)c1)c1cc(Cl)ccc1O`, the IC50 in data set [2] stood at 19 µM. The same measure, in the same setting: for `O=C(Nc1ccccc1)c1cc(Cl)ccc1O` the value was 50 µM; for `O=C(Nc1cc(C(F)(F)F)cc(C(F)(F)F)c1)c1c[nH]c2ccccc2c1=O`, > 100 µM.

Take `O=C(Nc1ccc(Cl)c(C(F)(F)F)c1)c1cc(Cl)ccc1O`: the IC50 in data set [2] amounted to 35 µM.

Source of the values: ChEMBL document CHEMBL2331365, “Discovery of novel 2-hydroxydiarylamide derivatives as TMPRSS4 inhibitors” (Bioorg Med Chem Lett, 2013).
